ChEMBL document CHEMBL3779898, “3,3'-OH curcumin causes apoptosis in HepG2 cells through ROS-mediated pathway” (Eur J Med Chem, 2016)
pIC50: −log10 of the molar value.

Tests used:
HepG2 [1] = assay: Cytotoxicity against human HepG2 cells assessed as reduction in cell viability after 48 hrs by MTT assay; assay type: functional, cell-based; details: HepG2, 48 h
Summary of the method: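 HepG2 seeded at 3×10^3/well, grown 24 h, then exposed to compounds for 48 h. MTT (0.5 mg/mL) added for 4 h, formazan dissolved in DMSO, absorbance read at 570 nm. IC50 = concentration giving 50% loss of viability; mean ± SD of three determinations.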

HepG2 [2] = assay: Induction of apoptosis in human HepG2 cells assessed as early apoptotic cells at 5 mM after 24 hrs by Annexin V-FITC/propidium iodide staining based flow cytometry (reference value: 2.8%); assay type: functional
Summary of the method: (§1)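 HepG2 plated at 5×10^5/well, grown 24 h, then treated 24 h; where indicated, 1 h pretreatment with 5 mM GSH or NAC. Cells stained with Annexin V-FITC/PI; 10,000 cells per sample analysed by flow cytometry into early apoptotic, late apoptotic and necrotic quadrants; triplicate.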

HepG2 [3] = assay: Induction of apoptosis in human HepG2 cells assessed as necrotic cells at 5 mM after 24 hrs by Annexin V-FITC/propidium iodide staining based flow cytometry (reference value: 1.6%); assay type: functional; summary of the method: as §1
HepG2 [4] = assay: Induction of apoptosis in human HepG2 cells assessed as late apoptotic cells at 5 mM after 24 hrs by Annexin V-FITC/propidium iodide staining based flow cytometry (reference value: 5.4%); assay type: functional; summary of the method: as §1

SMILES | pIC50 (HepG2 [1]) | other results
O=C(/C=C/c1ccccc1O)CC(=O)/C=C/c1ccccc1O | 4.30 | 
O=C(/C=C/c1cccc(C(F)(F)F)c1)CC(=O)/C=C/c1cccc(C(F)(F)F)c1 | < 3.70 | 
O=C(/C=C/c1ccccc1C(F)(F)F)CC(=O)/C=C/c1ccccc1C(F)(F)F | < 3.70 | 
COc1ccccc1/C=C/C(=O)CC(=O)/C=C/c1ccccc1OC | 3.90 | 
N[C@@H](CCC(=O)N[C@@H](CS)C(=O)NCC(=O)O)C(=O)O [GLUTATHIONE] |  | Activity (HepG2 [2]): 2.5%; Activity (HepG2 [3]): 2.1%; Activity (HepG2 [4]): 5.5%
COc1ccc(/C=C/C(=O)CC(=O)/C=C/c2ccc(OC)cc2)cc1 | < 3.70 | 
